Target: T1, fibrin (Rattus norvegicus, UniProt P02680+P06399+P14480)
T1 sequence (P06399 20-550 isoform P06399-2 limits assumed): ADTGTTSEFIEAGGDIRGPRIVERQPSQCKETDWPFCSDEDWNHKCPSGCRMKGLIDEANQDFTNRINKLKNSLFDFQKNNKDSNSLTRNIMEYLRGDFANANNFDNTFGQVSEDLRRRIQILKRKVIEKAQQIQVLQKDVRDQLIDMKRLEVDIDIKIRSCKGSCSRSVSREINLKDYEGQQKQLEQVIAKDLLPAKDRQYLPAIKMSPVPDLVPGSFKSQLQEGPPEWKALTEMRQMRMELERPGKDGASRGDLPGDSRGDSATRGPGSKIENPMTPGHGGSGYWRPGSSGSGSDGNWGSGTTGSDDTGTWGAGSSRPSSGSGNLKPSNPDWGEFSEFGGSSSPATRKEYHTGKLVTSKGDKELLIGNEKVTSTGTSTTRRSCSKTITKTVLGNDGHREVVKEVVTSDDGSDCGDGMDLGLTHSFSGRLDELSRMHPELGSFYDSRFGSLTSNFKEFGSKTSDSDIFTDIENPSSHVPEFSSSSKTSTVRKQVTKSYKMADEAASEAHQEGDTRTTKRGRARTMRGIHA
T1 sequence (P14480 33-479 limits assumed): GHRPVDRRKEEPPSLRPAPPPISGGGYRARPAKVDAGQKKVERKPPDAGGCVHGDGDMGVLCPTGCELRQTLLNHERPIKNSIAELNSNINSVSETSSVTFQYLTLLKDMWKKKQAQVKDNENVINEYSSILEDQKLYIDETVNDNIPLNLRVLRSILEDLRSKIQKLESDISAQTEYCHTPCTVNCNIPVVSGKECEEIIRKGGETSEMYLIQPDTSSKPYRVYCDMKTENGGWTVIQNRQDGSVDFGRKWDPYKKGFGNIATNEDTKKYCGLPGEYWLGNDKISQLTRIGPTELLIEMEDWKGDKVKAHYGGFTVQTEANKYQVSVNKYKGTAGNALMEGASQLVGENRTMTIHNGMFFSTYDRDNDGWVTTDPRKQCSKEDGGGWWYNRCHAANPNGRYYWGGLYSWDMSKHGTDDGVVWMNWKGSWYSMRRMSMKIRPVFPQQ
T1 sequence (P02680 26-437 isoform P02680-2 limits assumed): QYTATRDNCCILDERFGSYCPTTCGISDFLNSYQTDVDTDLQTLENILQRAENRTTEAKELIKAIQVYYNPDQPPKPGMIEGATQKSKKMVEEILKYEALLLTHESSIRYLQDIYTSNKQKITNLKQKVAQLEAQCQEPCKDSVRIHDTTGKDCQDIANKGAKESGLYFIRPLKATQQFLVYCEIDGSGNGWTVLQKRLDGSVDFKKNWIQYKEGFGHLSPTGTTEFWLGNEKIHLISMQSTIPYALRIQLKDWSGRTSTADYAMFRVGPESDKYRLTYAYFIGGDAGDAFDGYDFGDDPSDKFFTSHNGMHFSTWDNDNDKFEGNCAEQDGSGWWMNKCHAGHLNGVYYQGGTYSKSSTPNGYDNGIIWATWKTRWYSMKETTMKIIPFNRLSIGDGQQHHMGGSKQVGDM
Assay: brain autoradiography, embolic stroke with rtPA or vehicle
Format: in vivo
Settings: rtPA-treated animals
Summary of the method: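 Rats with embolic clot in ICA/MCA got ~300 μCi probe (0.3–0.4 mL, saline flush) 15–30 min after surgery. About 1 h after clot injection they received rtPA (10 mg/kg i.v., 10% bolus, 90% infused over 30 min) or 1 mL saline. Euthanised after 45 min baseline plus 90 min PET. 2 mm brain sections autoradiographed; ipsilateral/contralateral ICA-MCA ROI activity ratio; mean ± S.E.M.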

ipsilateral to contralateral ICA-MCA ratio by autoradiography with FBP7: ~1
Substance: rtPA: recombinant tissue plasminogen activator (alteplase), thrombolytic treatment

— publication PMC4102658 (Circulation. Cardiovascular imaging, 2014)
